# Published values pooled from the literature.
# Protocols differ between the studies behind these lines.
# Effect on: cell growth or viability
Compound,cell line,test,setting,quantity,value
N.N.[Cl][Pt][Cl],K562,ATP luminescence,"10 µM, 72 h",inhibition,97%
CN(C)c1ccc(C(=O)NCCCCCCC(=O)NO)cc1,OCI-Ly1,ATP luminescence,"0.5 µM, 5 days",viability,62.3%
Cc1ncsc1-c1ccc([C@H](C)NC(=O)[C@@H]2C[C@@H](O)CN2C(=O)[C@@H](c2cc(N3CCC(CN4CCC(OC5CC(Oc6cc(N7C8CCC7CN(c7cc(-c9ccccc9O)nnc7N)C8)ccn6)C5)CC4)CC3)no2)C(C)C)cc1 (some centres unmarked),VCaP,ATP luminescence,7 days,IC50,4.3 nM
CC[C@H](C)[C@@H]([C@@H](CC(=O)N1CCC[C@H]1[C@H](OC)[C@@H](C)C(=O)N[C@H](C)[C@@H](O)c1ccccc1)OC)N(C)C(=O)[C@@H](NC(=O)[C@H](C(C)C)N(C)C(=O)OCc1ccc(NC(=O)[C@H](CCCNC(N)=O)NC(=O)[C@@H](NC(=O)CCOCCOCCOCCOCCC(=O)N[C@@H]2CSSC[C@H](C(=O)O)NC(=O)CNC(=O)[C@@H](CCCNC(=N)N)NC(=O)CNC(=O)[C@@H](C(C)C)NC(=O)CNC(=O)[C@@H](C)NC(=O)[C@@H](CCCNC(=N)N)NC2=O)C(C)C)cc1)C(C)C,4T1,resazurin,24 h,IC50,500 nM
Cc1ccc(NC(=O)c2ccc(CN3CCN(C)CC3)cc2)cc1Nc1nccc(-c2cccnc2)n1,K562,MTT,0.2 µM,viability,41.6%
N.N.[Cl][Pt][Cl],MCF-10A,MTT,"48 h, dark",IC50,34600 nM
CC(=O)N[C@H]1[C@@H](O[C@@H]2O[C@H](C[C@@H](O)[C@H]3O[C@@H](n4ccc(=O)[nH]c4=O)[C@H](O)[C@@H]3O)[C@H](O)[C@H](O)[C@H]2NC(=O)/C=C/CCCCCCCCCC(C)C)O[C@H](CO)[C@@H](O)[C@@H]1O,MCF-10A,WST-1,,IC50,250 nM
CC[C@H](C)[C@@H]([C@@H](CC(=O)N1CCC[C@H]1[C@H](OC)[C@@H](C)C(=O)N[C@H](C)[C@@H](O)c1ccccc1)OC)N(C)C(=O)[C@@H](NC(=O)[C@@H](NC)C(C)C)C(C)C,4T1,CCK-8,,IC50,0.294 nM
